Source: PubChem BioAssay
The source made the active and inactive calls.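 Rule for the calls: active = current rise at least 3 SD above the untreated control mean in each of two repeat wells; inactive = the rest.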

Each molecule was assayed against Potassium voltage-gated channel subfamily KQT member 1 (Homo sapiens) (UniProt P51787) (assay: KCNQ1 activators by electrophysiology – IonWorks patch clamp, KCNQ1-CHO cells, orthogonal assay for KCNQ1 potentiator project, confirmation (AID 493184)). Details: automated patch clamp current, at 10 µM.
Chain of Potassium voltage-gated channel subfamily KQT member 1 (Homo sapiens) (P51787 whole entry, looked up): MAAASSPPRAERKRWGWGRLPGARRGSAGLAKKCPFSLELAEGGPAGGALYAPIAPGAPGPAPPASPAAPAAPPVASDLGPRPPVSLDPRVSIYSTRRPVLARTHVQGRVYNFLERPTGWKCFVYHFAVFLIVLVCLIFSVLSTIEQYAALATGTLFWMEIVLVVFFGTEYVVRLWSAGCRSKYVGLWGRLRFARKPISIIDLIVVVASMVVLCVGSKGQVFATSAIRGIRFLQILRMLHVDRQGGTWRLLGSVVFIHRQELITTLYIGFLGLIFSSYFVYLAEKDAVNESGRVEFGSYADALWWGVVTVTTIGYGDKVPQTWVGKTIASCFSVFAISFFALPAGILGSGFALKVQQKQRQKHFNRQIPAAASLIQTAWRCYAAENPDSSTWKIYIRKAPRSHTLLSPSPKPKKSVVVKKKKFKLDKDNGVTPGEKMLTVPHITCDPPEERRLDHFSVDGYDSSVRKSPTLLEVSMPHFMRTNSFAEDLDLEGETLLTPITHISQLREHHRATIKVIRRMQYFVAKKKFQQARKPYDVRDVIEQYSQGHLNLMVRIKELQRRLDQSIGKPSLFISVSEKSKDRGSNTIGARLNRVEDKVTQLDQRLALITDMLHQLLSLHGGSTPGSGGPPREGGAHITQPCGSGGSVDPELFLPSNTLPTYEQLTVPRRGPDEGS
How it was run: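 Material: KCNQ1-expressing CHO cells; doses: 10 µM final, single point; probe or stimulus: voltage step from -90 mV holding to +40 mV, 2,000 ms; signal: automated voltage clamp, amphotericin B perforated patch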

outcome, inactive:
C=CCOc1c(Br)cc(/C=N/Nc2ccc(C(=O)O)cc2)cc1OCC
O=C(NC(=S)NC1CCCc2ccccc21)c1ccco1 (stereo not given)
Cc1onc(-c2ccccc2Cl)c1C(=O)Nc1ccccc1O
COc1ccc2nc(N=Nc3ccc(O)c4ccccc34)sc2c1
Cc1ccccc1-n1c(C)cc(/C=N/NC(=O)c2ccncc2)c1C
COC(=O)c1ccsc1NC(=O)CN1CCN(Cc2ccc3c(c2)OCO3)CC1
O=C(NC(=S)Nc1ccccc1Br)c1ccco1
O=C(NC(=S)Nc1ccccc1N1CCCCC1)c1cccs1
CC1CC(C)CN(Cc2nc(N)nc(Nc3ccc4ccccc4c3)n2)C1 (stereo not given)
O=C1C=C(NCc2ccccc2)c2ccccc2C1=O
CC(O)Cc1cn([C@@H](CCCCN)C(=O)N2CCNCC2)nn1 (stereo not given in full)
CCOc1ccc(NC(=O)Cn2sc3nc(C)cc(C)c3c2=O)cc1
OC(C#CCCN1CCCCC1)(c1ccccc1)c1ccccc1
O=C(NC(=S)Nc1ccccc1)c1csnn1
O=c1[nH]cc(N=Cc2cc(Cl)cc(Cl)c2O)c(=O)[nH]1
CCC1(c2ccc(Cl)cc2)NC(=S)N(c2ccc(C)cc2)N1 (stereo not given)
O=S(=O)(NCCOc1ccccc1)c1ccc2ccccc2c1
O=C1CN(C(=O)CSc2nc3cc(Cl)ccc3c(=O)n2Cc2ccccc2)c2ccccc2N1
COc1ccccc1C(=O)NNC(=O)C(=O)NC1CCCCC1
O=C(NC(=S)Nc1ccccc1F)c1ccc(Br)o1
O=C(Nc1cccc(NC(=O)c2c(F)cccc2F)n1)c1c(F)cccc1F
N#Cc1ccccc1NS(=O)(=O)c1cc2c3c(c1)CCC(=O)N3CCC2
CCCSC(=S)c1c(C)[nH]n(-c2ccccc2)c1=O
CCCOc1ccc(Cc2nc(N)nc(N)n2)cc1
O=C1CCC/C(=N\NC(=O)c2ccc(COc3cccc4cccnc34)cc2)C1
O=C1c2ccccc2NC(c2ccc(Br)s2)N1O (stereo not given)
FC(F)(F)c1cc(N2CCNCC2)c2ccccc2n1
COc1ccccc1-n1cnc2cc(NCc3ccco3)ccc21
CCC(C(=O)OCC(=O)NC(=O)NC(C)(C)C)c1ccccc1 (stereo not given)
CSc1ccc(/C=N/NC(=O)c2cccs2)cc1
S=c1nc(SCc2ccccc2)[nH]c2ccccc12
O=C(NC(=S)Nc1ccccc1N1CCCC1)c1ccc([N+](=O)[O-])cc1
Cc1[nH]n(-c2ccc(F)cc2)c(=O)c1/C=N/c1sc2c(c1C#N)CCCC2
O=C(NC(=S)NC1CCCCC1)c1ccc(Cl)cc1
CCCCCn1c(=S)[nH]c2ncccc2c1=O
CC(C)(C)n1nnnc1C(c1cc2cc3c(cc2[nH]c1=O)OCCO3)N1CCSCC1 (stereo not given)
COc1ccc(C(=O)NNC(=O)C(=O)NC2CCCCC2)cc1
C=CCN(CC=C)C(=S)NC(=O)c1ccc(OC)c(Br)c1
Nc1nc(C23CC4CC(CC(C4)C2)C3)cs1
Cc1ccc(-c2nc3ccccc3c(=O)n2O)cc1
